Measured values reported in ChEMBL document CHEMBL3259696, “Berberine and its metabolites: relationship between physicochemical properties and plasma levels after administration to human subjects” (J Nat Prod, 2014).
Active and inactive are the calls of the source. The calls are words filed in the database; no cut-off is given here.

Legend:
[1] = Solubility of the compound in sodium phosphate buffer at pH 8.6 at 25 degC after 1 week by HPLC-ESIMS/MS analysis; format: physicochemical
In short: (§1)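 Solubility samples in sodium phosphate buffer at each pH were stirred continuously for 1 week at 25 °C. Solutions were passed through 0.45 μm regenerated-cellulose filters, diluted in mobile phase and quantified by HPLC-ESIMS/MS.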

[2] = Solubility of the compound in sodium phosphate buffer at pH 7 at 25 degC after 1 week by HPLC-ESIMS/MS analysis; format: physicochemical; in short: as §1
[3] = Solubility of the compound in sodium phosphate buffer at pH 6 at 25 degC after 1 week by HPLC-ESIMS/MS analysis; format: physicochemical; in short: as §1
[4] = Solubility of the compound in sodium phosphate buffer at pH 4.5 at 25 degC after 1 week by HPLC-ESIMS/MS analysis; format: physicochemical; in short: as §1
[5] = 1-Octanol-water partition coefficient, log P of the compound at pH 8.6 after 1 week by HPLC-ESIMS/MS analysis; format: physicochemical
In short: (§2)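 Shake-flask partition: analytes started at 0.1 mM in 0.1 M Na phosphate buffer (pH range 4.5 to 9). Buffer solution mixed 1:1 with buffer-presaturated 1-octanol and equilibrated 1 week under continuous stirring at 25 °C. After centrifugation the phases were separated, and the aqueous phase was diluted in mobile phase and quantified by HPLC-ESIMS/MS. LogD calculated from the aqueous-phase concentration.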

[6] = 1-Octanol-water partition coefficient, log P of the compound at pH 7 after 1 week by HPLC-ESIMS/MS analysis; format: physicochemical; in short: as §2
[7] = 1-Octanol-water partition coefficient, log P of the compound at pH 6 after 1 week by HPLC-ESIMS/MS analysis; format: physicochemical; in short: as §2
[8] = 1-Octanol-water partition coefficient, log P of the compound at pH 4.5 after 1 week by HPLC-ESIMS/MS analysis; format: physicochemical; in short: as §2
[9] = 1-Octanol-water distribution coefficient, log D of the compound at pH 8.6 after 1 week by HPLC-ESIMS/MS analysis; format: physicochemical; in short: as §2
[10] = 1-Octanol-water distribution coefficient, log D of the compound at pH 7 after 1 week by HPLC-ESIMS/MS analysis; format: physicochemical; in short: as §2
[11] = 1-Octanol-water distribution coefficient, log D of the compound at pH 6 after 1 week by HPLC-ESIMS/MS analysis; format: physicochemical; in short: as §2
[12] = 1-Octanol-water distribution coefficient, log D of the compound at pH 4.5 after 1 week by HPLC-ESIMS/MS analysis; format: physicochemical; in short: as §2
Albumin = Albumin (Bos taurus, UniProt P02769); experiment: Binding affinity to bovine serum albumin by fluorescence quenching assay; format: ADME; conditions: cattle, isolated protein
In short: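 BSA at 1.0 × 10−5 mol L−1 in Tris-HCl buffer (0.05 M Tris, 0.15 M NaCl, pH 7.4), titrated with quencher from 0 to 2.4 × 10−5 mol L−1 in 0.2 × 10−5 steps at room temperature. Tryptophan emission recorded at 300–500 nm (excitation 295 nm; maximum at 340 nm). Binding constant KB obtained from a modified Stern–Volmer plot, assuming static quenching.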

[13] = Dissociation constant, pKa of the compound; format: physicochemical
In short: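 pKa values predicted in silico for the ionizable groups of the parent and its metabolites, then compared with experimentally obtained values from earlier reports.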

[14] = Cmax in human plasma at 500 mg, po by HPLC-ESIMS/MS analysis; format: ADME, organism-based; parameters: dose 500 mg, route oral
[15] = Tmax in human at 500 mg, po by HPLC-ESIMS/MS analysis; format: ADME, organism-based; conditions: in vivo
Plasma [16] = experiment: Cmax in human plasma assessed as demethyleneberberin at 500 mg, po by HPLC-ESIMS/MS analysis; format: ADME, organism-based; parameters: dose 500 mg, route oral; conditions: in vivo
Plasma [17] = experiment: Cmax in human plasma assessed as jatrorrhizine at 500 mg, po by HPLC-ESIMS/MS analysis; format: ADME, organism-based; parameters: dose 500 mg, route oral; conditions: in vivo
Homo sapiens [18] = experiment: Tmax in human assessed as demethyleneberberin at 500 mg, po by HPLC-ESIMS/MS analysis; format: ADME, organism-based; conditions: in vivo
Homo sapiens [19] = experiment: Tmax in human assessed as jatrorrhizine at 500 mg, po by HPLC-ESIMS/MS analysis; format: ADME, organism-based; conditions: in vivo
Plasma [20] = experiment: Cmax in human plasma assessed as berberrubine at 500 mg, po after 4 hrs by HPLC-ESIMS/MS analysis; format: ADME, organism-based; parameters: dose 500 mg, route oral; conditions: in vivo
Plasma [21] = experiment: Plasma concentration in human assessed as berberrubine at 500 mg, po after 24 hrs by HPLC-ESIMS/MS analysis; format: ADME, organism-based; conditions: in vivo
[22] = Cmax at steady state in hypercholesterolemic patient at 15 mg/kg administered for 3 months by HPLC-ESIMS/MS analysis; format: ADME, organism-based; parameters: dose 15 mg/kg; conditions: human, in vivo
Homo sapiens [23] = experiment: Cmax at steady state in hypercholesterolemic patient assessed as berberrubine at 15 mg/kg/day administered for 3 months by HPLC-ESIMS/MS analysis; format: ADME, organism-based; parameters: dose 15 mg/kg/day; conditions: in vivo
Homo sapiens [24] = experiment: Cmax at steady state in hypercholesterolemic patient assessed as demethyleneberberin at 15 mg/kg/day administered for 3 months by HPLC-ESIMS/MS analysis; format: ADME, organism-based; parameters: dose 15 mg/kg/day; conditions: in vivo
Homo sapiens [25] = experiment: Cmax at steady state in hypercholesterolemic patient assessed as jatrorrhizine at 15 mg/kg/day administered for 3 months by HPLC-ESIMS/MS analysis; format: ADME, organism-based; parameters: dose 15 mg/kg/day; conditions: in vivo
Homo sapiens [26] = experiment: Hypolipidemic activity in hypercholesterolemic patient assessed as reduction of total cholesterol level at 15 mg/kg/day administered for 3 months measured every month during compound treatment; format: functional, organism-based
Homo sapiens [27] = experiment: Hypolipidemic activity in hypercholesterolemic patient assessed as reduction of LDL cholesterol level at 15 mg/kg/day administered for 3 months measured every month during compound treatment; format: functional, organism-based
Homo sapiens [28] = experiment: Effect on total triglyceride level in hypercholesterolemic patient at 15 mg/kg/day administered for 3 months measured every month during compound treatment; format: functional, organism-based
Homo sapiens [29] = experiment: Effect on HDL cholesterol level in hypercholesterolemic patient at 15 mg/kg/day administered for 3 months measured every month during compound treatment; format: functional, organism-based
[30] = Dissociation constant, acidic pKa of the compound; format: physicochemical
[31] = Dissociation constant, basic pKa of the compound; format: physicochemical

Albumin, sequence (P02769 whole entry): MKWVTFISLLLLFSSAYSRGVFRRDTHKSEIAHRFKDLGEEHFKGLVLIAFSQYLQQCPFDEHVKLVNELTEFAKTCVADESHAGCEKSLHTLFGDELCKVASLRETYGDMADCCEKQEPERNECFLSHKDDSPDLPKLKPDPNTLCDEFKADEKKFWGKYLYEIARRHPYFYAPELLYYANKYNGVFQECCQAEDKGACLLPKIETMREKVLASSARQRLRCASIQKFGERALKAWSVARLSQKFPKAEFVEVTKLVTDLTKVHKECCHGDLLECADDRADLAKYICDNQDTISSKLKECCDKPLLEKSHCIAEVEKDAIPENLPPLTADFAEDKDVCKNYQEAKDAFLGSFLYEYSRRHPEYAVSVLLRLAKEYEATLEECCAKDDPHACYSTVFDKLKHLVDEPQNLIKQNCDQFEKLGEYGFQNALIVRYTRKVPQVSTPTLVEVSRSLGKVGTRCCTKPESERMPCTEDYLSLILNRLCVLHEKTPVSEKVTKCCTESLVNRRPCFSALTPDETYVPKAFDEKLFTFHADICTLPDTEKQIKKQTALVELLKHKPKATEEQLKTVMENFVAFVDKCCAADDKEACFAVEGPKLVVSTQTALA

Row | Compound | solubility at 168 h [1] | solubility at 168 h [2] | solubility at 168 h [3] | solubility at 168 h [4] | logD at 168 h [5] | logD at 168 h [6] | logD at 168 h [7] | logD at 168 h [8] | logD at 168 h [9] | logD at 168 h [10] | logD at 168 h [11] | logD at 168 h [12] | Kb (Albumin) | pKa [13] | further results
1 | COc1ccc2cc3[n+](cc2c1OC)CCc1cc(O)c(O)cc1-3.[Cl-] | 6.5 mM | 3.7 mM | 0.2 mM | 0.2 mM | -0.5 | -1.1 | -1.1 | -1.1 | -0.3 | -1.1 | -1.1 | -1.1 | 1.98 ×10³ L/mol | 9.4 | –
2 | COc1cc2c(cc1O)CC[n+]1cc3c(OC)c(OC)ccc3cc1-2.[Cl-] [JATRORRHIZINE CHLORIDE] | 12.2 mM | 12.4 mM | 1.3 mM | 1.5 mM | 0.1 | -1.2 | -1.5 | -1.5 | 0.6 | -1.2 | -1.5 | -1.5 | 1.73 ×10³ L/mol | 9.6 | –
3 | COc1ccc2cc3[n+](cc2c1OC)CCc1cc2c(cc1-3)OCO2.[Cl-] [BERBERINE CHLORIDE] | 9.6 mM | 9 mM | 7.6 mM | 8.2 mM | -1.2 | -1.2 | -1.2 | -1.2 | -1.2 | -1.2 | -1.2 | -1.2 | 3.37 ×10³ L/mol | – | Cmax [14]: 0.07 nM; Tmax [15]: 1 h; Cmax (Plasma [16]): 0.14 nM; Cmax (Plasma [17]): 0.13 nM; Tmax (Homo sapiens [18]): 1 h; Tmax (Homo sapiens [19]): 2 h; Cmax (Plasma [20]): 1.4 nM; concentration (Plasma [21]): 0.15 nM; Cmax at 3 months [22]: 4 nM; Cmax (Homo sapiens [23]): 6.7 nM; Cmax (Homo sapiens [24]): 1.7 nM; Cmax (Homo sapiens [25]): 5.6 nM; Activity (Homo sapiens [26]): Active; Activity (Homo sapiens [27]): Active; Activity (Homo sapiens [28]): inactive; Activity (Homo sapiens [29]): inactive; pKa [30]: 2.47; pKa [31]: 15.7
4 | COc1ccc2cc3n(cc-2c1=O)CCc1cc2c(cc1-3)OCO2 | – | – | – | – | 1.6 | 1.5 | 1.3 | 0.6 | 4.6 | 2.9 | 1.8 | 0.7 | – | – | –
5 | COc1ccc2cc3[n+](cc2c1O)CCc1cc2c(cc1-3)OCO2.[Cl-] [BERBERRUBINE CHLORIDE] | 0.5 mM | 1 mM | 2 mM | 4.2 mM | 1.6 | 1.1 | 0.9 | -0.02 | 4.6 | 2.5 | 1.4 | 0.01 | 1.51 ×10³ L/mol | 5 | –
